In brackets after ≈: the same amount, converted by molar mass. Activity calls are given as the source filed them. No cut-off for these calls is given here.
Tests used:
Staphylococcus aureus [1] = assay: Antibacterial activity against Staphylococcus aureus ATCC 25923 after 24 hrs by broth microdilution based CLSI method; assay type: functional; conditions: ATCC 25923, 24 h
Staphylococcus aureus [2] = assay: Bactericidal activity against Staphylococcus aureus ATCC 25923 incubated for 24 hrs followed by plating onto tryptic soy agar plates and further incubated for 24 hrs by broth microdilution based CLSI method; assay type: functional; conditions: ATCC 25923, 24 h
Staphylococcus aureus [3] = assay: Selectivity ratio of MBC for Staphylococcus aureus ATCC 25923 to MIC for Staphylococcus aureus ATCC 25923; assay type: functional
Bacillus subtilis [4] = assay: Antibacterial activity against Bacillus subtilis ATCC 9372 after 24 hrs by broth microdilution based CLSI method; assay type: functional; conditions: ATCC 9372, 24 h
Bacillus pumilus [5] = assay: Antibacterial activity against Bacillus pumilus CMCC63202 after 24 hrs by broth microdilution based CLSI method; assay type: functional; conditions: CMCC63202, 24 h
Staphylococcus aureus [6] = assay: Antibacterial activity against methicillin-resistant Staphylococcus aureus ATCC 43300 after 24 hrs by broth microdilution based CLSI method; assay type: functional; conditions: ATCC 43300, 24 h
Staphylococcus aureus [7] = assay: Antibacterial activity against clinical isolate of penicillin-resistant Staphylococcus aureus after 24 hrs by broth microdilution based CLSI method; assay type: functional
Escherichia coli = assay: Antibacterial activity against Escherichia coli ATCC 25922 after 24 hrs by broth microdilution based CLSI method; assay type: functional; conditions: ATCC 25922, 24 h
Pseudomonas aeruginosa = assay: Antibacterial activity against Pseudomonas aeruginosa ATCC 27853 after 24 hrs by broth microdilution based CLSI method; assay type: functional; conditions: ATCC 27853, 24 h
HeLa = assay: Cytotoxicity in human HeLa cells assessed as reduction in cell viability after 36 hrs by MTT assay; assay type: cell-based
How it was run: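 HeLa cells seeded at 10⁴ cells/well and left overnight, then exposed to compound for 36 h. MTT (5 mg/mL solution) added for 4 h at 37 °C, medium replaced by DMSO for 10 min, absorbance read at 570 nm.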

[8] = molecular target: T1, Cell division protein FtsZ (Bacillus subtilis (strain 168)) (UniProt P17865); assay: Induction of Bacillus subtilis FtsZ polymerization at 10 ug/ml in presence of GTP by microtiter plate-based light-scattering assay
T1 sequence (whole entry): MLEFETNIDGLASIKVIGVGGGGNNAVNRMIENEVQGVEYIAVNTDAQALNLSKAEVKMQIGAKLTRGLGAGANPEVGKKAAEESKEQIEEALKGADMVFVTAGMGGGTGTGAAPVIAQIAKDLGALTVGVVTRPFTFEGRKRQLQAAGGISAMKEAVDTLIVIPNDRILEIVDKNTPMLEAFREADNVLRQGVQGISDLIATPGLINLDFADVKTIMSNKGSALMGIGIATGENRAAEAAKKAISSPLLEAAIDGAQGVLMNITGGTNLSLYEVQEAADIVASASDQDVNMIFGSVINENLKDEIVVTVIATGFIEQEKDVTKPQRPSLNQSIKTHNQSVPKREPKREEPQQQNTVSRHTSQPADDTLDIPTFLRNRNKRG
How it was run: (§1)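 Recombinant purified B. subtilis FtsZ (5 µM) with 1 mM GTP in 50 mM MES, 50 mM KCl, 2 mM magnesium acetate, compound 0–10 µg/mL. Polymerization followed as light scattering (A340) continuously at 25 °C for 30 min. DMSO vehicle and a non-FtsZ control were included.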

Bacillus subtilis [9] = assay: Potency index, ratio of PC190723 MIC to test compound MIC for antibacterial activity against Bacillus subtilis ATCC 9372 after 24 hrs by broth microdilution based CLSI method
Staphylococcus aureus [10] = assay: Bactericidal activity against methicillin-resistant Staphylococcus aureus ATCC 43300 incubated for 24 hrs followed by plating onto tryptic soy agar plates and further incubated for 24 hrs by broth microdilution based CLSI method; assay type: functional; conditions: ATCC 43300, 24 h
How it was run: (§2)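 MBC taken from the CLSI broth microdilution plates. These held 2-fold serial dilutions from 64 to 0.125 µg/mL in cation-adjusted Mueller-Hinton broth, seeded with log-phase bacteria and incubated aerobically for 24 h at 37 °C. Well aliquots were plated on TSA and colonies counted after 24 h. MBC is the lowest concentration giving a ≥3-log CFU reduction.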

Staphylococcus aureus [11] = assay: Bactericidal activity against clinical isolate of penicillin-resistant Staphylococcus aureus incubated for 24 hrs followed by plating onto tryptic soy agar plates and further incubated for 24 hrs by broth microdilution based CLSI method; assay type: functional; how it was run: as §2
Staphylococcus aureus [12] = assay: Bactericidal activity against methicillin-resistant Staphylococcus aureus ATCC 43300 assessed as reduction in viable bacterial count at 8 ug/ml after 24 hrs by time-kill assay; assay type: functional, organism-based
How it was run: (§3)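 Growing culture diluted to about 10⁶ CFU/mL in CAMH broth containing compound, then shaken at 37 °C. At set times, samples were serially diluted tenfold in CAMH broth and three dilutions plated on TSA. CFU/mL counted after 24 h at 37 °C. Detection limit 10³ CFU/mL. Points are the mean of two independent runs, with SD.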

Staphylococcus aureus [13] = assay: Antibacterial activity against methicillin-resistant Staphylococcus aureus ATCC 43300 infected in mouse assessed as reduction of bacterial burden in blood at 30 mg/kg, ip administered 0.1, 6 hrs postinfection and measured at 24 hrs post last dose; assay type: functional, organism-based
Mus musculus [14] = assay: Toxicity in mouse infected with methicillin-resistant Staphylococcus aureus ATCC 43300 assessed as mouse death at 30 mg/kg, ip administered 0.1, 6 hrs postinfection and measured after 1 week; assay type: organism-based; conditions: in vivo, 168 h
How it was run: (§4)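 KM mice (about 20 g) infected i.v. with 5.4 × 10⁷ CFU MRSA in 0.1 mL saline. Dosing i.p. in vehicle of 1% DMAC, 30% TEG, 7% HPβCD in water (final), with a vehicle-only group. Deaths recorded for one week after bacterial inoculation.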

[15] = molecular target: T1, Cell division protein FtsZ (Bacillus subtilis (strain 168)); assay: Induction of Bacillus subtilis FtsZ polymerization in presence of GTP by microtiter plate-based light-scattering assay; how it was run: as §1
Staphylococcus aureus [16] = assay: Selectivity ratio of MBC for methicillin-resistant Staphylococcus aureus ATCC 43300 to MIC for methicillin-resistant Staphylococcus aureus ATCC 43300; assay type: functional
How it was run: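 Ratio of MBC to MIC. Both come from the same CLSI broth microdilution run: 2-fold dilutions from 64 to 0.125 µg/mL in CAMH broth, 24 h at 37 °C. MIC is the last well without turbidity. MBC is the lowest concentration giving a ≥3-log CFU drop after plating on TSA for 24 h. Ratio 1–2 is read as bactericidal, ≥8 as bacteriostatic.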

Bacillus pumilus [17] = assay: Potency index, ratio of PC190723 MIC to test compound MIC for Bacillus pumilus CMCC63202 after 24 hrs by broth microdilution based CLSI method; assay type: functional
Staphylococcus aureus [18] = assay: Bactericidal activity against methicillin-resistant Staphylococcus aureus ATCC 43300 assessed as reduction in viable bacterial count at 0.5 times MIC after 24 hrs by time-kill assay; assay type: functional, organism-based; how it was run: as §3
Staphylococcus aureus [19] = assay: Bactericidal activity against methicillin-resistant Staphylococcus aureus ATCC 43300 assessed as reduction in viable bacterial count at 1 to 2 times MIC after 12 hrs by time-kill assay; assay type: functional; how it was run: as §3
Staphylococcus aureus [20] = assay: Bactericidal activity against methicillin-resistant Staphylococcus aureus ATCC 43300 assessed as reduction in viable bacterial count at 4 times MIC after 6 hrs by time-kill assay; assay type: functional, organism-based; how it was run: as §3
Bacillus pumilus [21] = assay: Antibacterial activity against Bacillus pumilus CMCC63202 assessed as increase in bacterial cell length at 0.5 times MIC after 18 hrs by phase-contrast optical microscopic analysis; assay type: functional, organism-based
How it was run: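 Harvested cells resuspended in PBS, spotted on poly-L-lysine (0.1% w/v) coated slides and cell length examined by phase-contrast microscopy at 40 magnification.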

Staphylococcus aureus [22] = assay: Antibacterial activity against methicillin-resistant Staphylococcus aureus ATCC 43300 infected in mouse assessed as reduction of bacterial burden in blood at 30 mg/kg, ip administered 0.1, 3, 6, 9 and 12 hrs postinfection and measured at 24 hrs post last dose; assay type: functional, organism-based
[23] = molecular target: T1, Cell division protein FtsZ (Bacillus subtilis (strain 168)); assay: Induction of Bacillus subtilis FtsZ assessed as increase in size of polymer at 10 ug/ml after 20 mins by transmission electron microscopic analysis
How it was run: (§5)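 Purified B. subtilis FtsZ incubated with or without compound at room temperature for 20 min in polymerization buffer (50 mM MES, 50 mM KCl, 2 mM magnesium acetate, 1 mM GTP). Samples put on glow-discharged Formvar/carbon copper grids, negatively stained with 1% phosphotungstic acid for 1 min, imaged by TEM at 100 kV.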

[24] = molecular target: T1, Cell division protein FtsZ (Bacillus subtilis (strain 168)); assay: Induction of Bacillus subtilis FtsZ assessed as increase in thickness of polymer size at 10 ug/ml after 20 mins by transmission electron microscopic analysis; how it was run: as §5
[25] = molecular target: T1, Cell division protein FtsZ (Bacillus subtilis (strain 168)); assay: Induction of Bacillus subtilis FtsZ assessed as increase in bundling of protofilament at 10 ug/ml after 20 mins by transmission electron microscopic analysis; how it was run: as §5
Mus musculus [26] = assay: Toxicity in mouse infected with methicillin-resistant Staphylococcus aureus ATCC 43300 assessed as mouse death at 30 mg/kg, ip administered 0.1, 3, 6, 9 and 12 hrs postinfection and measured after 1 week; assay type: organism-based; conditions: in vivo, 168 h; how it was run: as §4

Row | Structure (SMILES) | MIC (Staphylococcus aureus [1]) [µg/mL] | MBC (Staphylococcus aureus [2]) [µg/mL] | Ratio (Staphylococcus aureus [3]) | MIC (Bacillus subtilis [4]) [µg/mL] | MIC (Bacillus pumilus [5]) [µg/mL] | MIC (Staphylococcus aureus [6]) [µg/mL] | MIC (Staphylococcus aureus [7]) [µg/mL] | MIC (Escherichia coli) [µg/mL] | MIC (Pseudomonas aeruginosa) [µg/mL] | IC50 (HeLa) [µg/mL] | Activity [8] | Ratio (Bacillus subtilis [9]) | MBC (Staphylococcus aureus [10]) [µg/mL] | MBC (Staphylococcus aureus [11]) [µg/mL] | other results
1 | CC[C@H]1OC(=O)[C@H](C)[C@@H](O[C@H]2C[C@@](C)(OC)[C@@H](O)[C@H](C)O2)[C@H](C)[C@@H](O[C@@H]2O[C@H](C)C[C@H](N(C)C)[C@H]2O)[C@](C)(OC)C[C@@H](C)C(=O)[C@H](C)[C@@H](O)[C@]1(C)O [CLARITHROMYCIN] | 0.125 (≈ 0.167 µM) | 4 (≈ 5.35 µM) | 32 |  |  |  |  |  |  |  |  |  |  |  | 
2 | CC(C)(C)c1ccc(-c2cc(COc3ccc(F)c(C(N)=O)c3F)on2)cc1 | 8 (≈ 20.7 µM) |  |  | 0.03 (≈ 0.0776 µM) | 0.25 (≈ 0.647 µM) | 4 (≈ 10.4 µM) | 8 (≈ 20.7 µM) | > 64 | > 64 | > 128 | inactive | >16 |  |  | 
3 | CC(=O)NC[C@H]1CN(c2ccc(N3CCOCC3)c(F)c2)C(=O)O1 [LINEZOLID] |  | 32 (≈ 94.9 µM) |  | 1 (≈ 2.96 µM) | 1 (≈ 2.96 µM) | 1 (≈ 2.96 µM) |  | > 64 | > 64 |  |  |  | 32 (≈ 94.9 µM) | 32 (≈ 94.9 µM) | Activity (Staphylococcus aureus [12]): Active; Activity (Staphylococcus aureus [13]): Active; Activity (Mus musculus [14]): Non-Toxic
4 | O=C(O)c1cn(C2CC2)c2cc(N3CCNCC3)c(F)cc2c1=O |  |  |  |  |  |  |  |  |  |  |  |  |  |  | Activity [15]: inactive
5 | CC(C)(C)c1ccc(-c2cc(COc3ccc(F)c(C(N)=O)c3F)no2)cc1 | 2 (≈ 5.18 µM) | 4 (≈ 10.4 µM) | 2 | 0.015 (≈ 0.0388 µM) | 0.03 (≈ 0.0776 µM) | 2 (≈ 5.18 µM) | 4 (≈ 10.4 µM) | > 64 | > 64 | > 128 | Active | 32 | 2 (≈ 5.18 µM) | 8 (≈ 20.7 µM) | Ratio (Staphylococcus aureus [16]): 1; Ratio (Bacillus pumilus [17]): 32; Activity (Staphylococcus aureus [18]): inactive; viable count (Staphylococcus aureus [19]): 1000 CFU/mL; Activity (Staphylococcus aureus [20]): Active; Activity (Bacillus pumilus [21]): Active; Activity (Staphylococcus aureus [22]): Active; Activity [23]: Active; Activity [24]: Active; Activity [25]: Active; Activity (Mus musculus [26]): Non-Toxic

— ChEMBL document CHEMBL4257566, “Design, synthesis and structure-based optimization of novel isoxazole-containing benzamide derivatives as FtsZ modulators” (Eur J Med Chem, 2018)
